We go through 1 compound from ChEMBL document CHEMBL5356993, “Novel pyrazolo[3,4-d]pyrimidine derivatives: design, synthesis, anticancer evaluation, VEGFR-2 inhibition, and antiangiogenic activity” (RSC Med Chem, 2023).

Bounds are passed on as bounds.

The first test concerns NCI-H23. The test can be described thus: Antiproliferative activity against human NCI-H23 cells assessed as cell growth inhibition at 10 uM incubated for 48 hrs by SRB assay relative to control. The conditions noted are these: read-out: GI. The test is classed as functional. (Sulforhodamine B stains cellular protein and so reports cell mass.)
Consider `Cc1nc2c(cnn2-c2ccccc2)c(=O)n1-c1ccc(/N=C2\C(=O)Nc3ccccc32)cc1`, for which the inhibition of growth at 10 µM amounted to 30.7%.

A further test has as its system 786-0. The test can be described thus: Antiproliferative activity against human 786-0 cells assessed as cell growth inhibition at 10 uM incubated for 48 hrs by SRB assay relative to control. It is filed as functional. To be noted: read-out: GI.
For `Cc1nc2c(cnn2-c2ccccc2)c(=O)n1-c1ccc(/N=C2\C(=O)Nc3ccccc32)cc1`, the inhibition of growth at 10 µM was less than 15%.

In a further test the test system is EKVX. The test can be described thus: Antiproliferative activity against human EKVX cells assessed as cell growth inhibition at 10 uM incubated for 48 hrs by SRB assay relative to control. It is filed as functional. To be noted: read-out: GI.
Take `Cc1nc2c(cnn2-c2ccccc2)c(=O)n1-c1ccc(/N=C2\C(=O)Nc3ccccc32)cc1`: the inhibition of growth at 10 µM turned out to be 52.1%.

A further test deals with CCRF-CEM. The test can be described thus: Antiproliferative activity against human CCRF-CEM cells assessed as cell growth inhibition at 10 uM incubated for 48 hrs by SRB assay relative to control. It is filed as functional. The conditions noted are these: read-out: GI. In a few lines: (§1)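 Cells plated in 96-well plates at […] cells/well and preincubated 24 h at 37 °C, 5% CO2. Time-zero plates were TCA-fixed. Compound was diluted in medium with 50 µg/mL gentamicin and cells exposed for 48 h. Adherent cells fixed with 10% final TCA; suspension cells with 16% final TCA. Plates stained with 0.4% SRB in 1% acetic acid, dye solubilized in 10 mM Trizma, absorbance read at 515 nm. Percent growth calculated against time-zero and control.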
In the case of `Cc1nc2c(cnn2-c2ccccc2)c(=O)n1-c1ccc(/N=C2\C(=O)Nc3ccccc32)cc1`, the inhibition of growth at 10 µM was found to be 37.8%.

For another test, the system named is SW-620. Kind of test: Antiproliferative activity against human SW620 cells assessed as cell growth inhibition at 10 uM incubated for 48 hrs by SRB assay relative to control. The conditions noted are these: read-out: GI. It is filed as functional. The procedure, abridged:
(§2)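 Cells pre-incubated 24 h at 37°C, 5% CO2, then exposed to compound (DMSO stock diluted in medium with 50 µg/mL gentamicin) for 48 h. Adherent cells fixed with cold TCA (final 10%, 60 min, 4°C); suspension cells fixed with 16% TCA final. Stained with 0.4% SRB in 1% acetic acid for 10 min, dye solubilized in 10 mM Trizma base, absorbance read at 515 nm. Growth calculated against time-zero and untreated control plates.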
Regarding `Cc1nc2c(cnn2-c2ccccc2)c(=O)n1-c1ccc(/N=C2\C(=O)Nc3ccccc32)cc1`, the inhibition of growth at 10 µM was less than 15%.

The test system of another test is A498. The test can be described thus: Antiproliferative activity against human A498 cells assessed as cell growth inhibition at 10 uM incubated for 48 hrs by SRB assay relative to control. The test is classed as functional. The conditions noted are these: read-out: GI. The procedure, abridged: as §1
Consider `Cc1nc2c(cnn2-c2ccccc2)c(=O)n1-c1ccc(/N=C2\C(=O)Nc3ccccc32)cc1`, for which the inhibition of growth at 10 µM was less than 15%.

In the next test the test system is NCI-H522. Kind of test: Antiproliferative activity against human NCI-H522 cells assessed as cell growth inhibition at 10 uM incubated for 48 hrs by SRB assay relative to control. The test is classed as functional. To be noted: read-out: GI. The procedure, abridged:
as §1
For `Cc1nc2c(cnn2-c2ccccc2)c(=O)n1-c1ccc(/N=C2\C(=O)Nc3ccccc32)cc1`, the inhibition of growth at 10 µM was 16.8%.

The test system of a further test is NCI-H460. The test can be described thus: Antiproliferative activity against human NCI-H460 cells assessed as cell growth inhibition at 10 uM incubated for 48 hrs by SRB assay relative to control. To be noted: read-out: GI. It is filed as functional.
Take `Cc1nc2c(cnn2-c2ccccc2)c(=O)n1-c1ccc(/N=C2\C(=O)Nc3ccccc32)cc1`: the inhibition of growth at 10 µM was less than 15%.

In the next test the test system is M14. Kind of test: Antiproliferative activity against human M14 cells assessed as cell growth inhibition at 10 uM incubated for 48 hrs by SRB assay relative to control. The test is classed as functional. To be noted: read-out: GI. The procedure, abridged: as §1
With `Cc1nc2c(cnn2-c2ccccc2)c(=O)n1-c1ccc(/N=C2\C(=O)Nc3ccccc32)cc1`, the inhibition of growth at 10 µM came out at 18.8%.

The next test deals with SK-MEL-5. The test can be described thus: Antiproliferative activity against human SK-MEL-5 cells assessed as cell growth inhibition at 10 uM incubated for 48 hrs by SRB assay relative to control. It is filed as functional. To be noted: read-out: GI. In a few lines: as §1
In the case of `Cc1nc2c(cnn2-c2ccccc2)c(=O)n1-c1ccc(/N=C2\C(=O)Nc3ccccc32)cc1`, the inhibition of growth at 10 µM turned out to be 42.9%.

Another test relates to LOX IMVI. The test can be described thus: Antiproliferative activity against human LOX IMVI cells assessed as cell growth inhibition at 10 uM incubated for 48 hrs by SRB assay relative to control. It is filed as functional. The conditions noted are these: read-out: GI.
For the compound `Cc1nc2c(cnn2-c2ccccc2)c(=O)n1-c1ccc(/N=C2\C(=O)Nc3ccccc32)cc1`, the inhibition of growth at 10 µM is 18.3%.

Another test concerns MDA-MB-435. The test can be described thus: Antiproliferative activity against human MDA-MB-435 cells assessed as cell growth inhibition at 10 uM incubated for 48 hrs by SRB assay relative to control. The test is classed as functional. The conditions noted are these: read-out: GI.
Take `Cc1nc2c(cnn2-c2ccccc2)c(=O)n1-c1ccc(/N=C2\C(=O)Nc3ccccc32)cc1`: the inhibition of growth at 10 µM is less than 15%.

For a further test, the system named is HCT-15. The test can be described thus: Antiproliferative activity against human HCT-15 cells assessed as cell growth inhibition at 10 uM incubated for 48 hrs by SRB assay relative to control. The test is classed as functional. The conditions noted are these: read-out: GI.
On to `Cc1nc2c(cnn2-c2ccccc2)c(=O)n1-c1ccc(/N=C2\C(=O)Nc3ccccc32)cc1`, for which the inhibition of growth at 10 µM was 15.7%.

A further test has as its system TK-10. The test can be described thus: Antiproliferative activity against human TK-10 cells assessed as cell growth inhibition at 10 uM incubated for 48 hrs by SRB assay relative to control. The test is classed as functional. To be noted: read-out: GI. In a few lines:
as §2
In the case of `Cc1nc2c(cnn2-c2ccccc2)c(=O)n1-c1ccc(/N=C2\C(=O)Nc3ccccc32)cc1`, the inhibition of growth at 10 µM is less than 15%.

Another test has as its system HOP-62. Kind of test: Antiproliferative activity against human HOP-62 cells assessed as cell growth inhibition at 10 uM incubated for 48 hrs by SRB assay relative to control. The conditions noted are these: read-out: GI. It is filed as functional.
With `Cc1nc2c(cnn2-c2ccccc2)c(=O)n1-c1ccc(/N=C2\C(=O)Nc3ccccc32)cc1`, the inhibition of growth at 10 µM is less than 15%.

A further test concerns OVCAR-4. The test can be described thus: Antiproliferative activity against human OVCAR-4 cells assessed as cell growth inhibition at 10 uM incubated for 48 hrs by SRB assay relative to control. The conditions noted are these: read-out: GI. The test is classed as functional.
For the compound `Cc1nc2c(cnn2-c2ccccc2)c(=O)n1-c1ccc(/N=C2\C(=O)Nc3ccccc32)cc1`, the inhibition of growth at 10 µM stood at 43.9%.

The test system of another test is T47D. Kind of test: Antiproliferative activity against human T47D cells assessed as cell growth inhibition at 10 uM incubated for 48 hrs by SRB assay relative to control. It is filed as functional. The conditions noted are these: read-out: GI. In a few lines: as §2
With `Cc1nc2c(cnn2-c2ccccc2)c(=O)n1-c1ccc(/N=C2\C(=O)Nc3ccccc32)cc1`, the inhibition of growth at 10 µM worked out at 38.3%.

Another test relates to HL-60(TB). Kind of test: Antiproliferative activity against human HL-60(TB) cells assessed as cell growth inhibition at 10 uM incubated for 48 hrs by SRB assay relative to control. It is filed as functional. To be noted: read-out: GI. The procedure, abridged: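 Cells were plated at […] cells/well and preincubated 24 h at 37°C, 5% CO2, with time-zero plates TCA-fixed. Compound was diluted from DMSO stock in medium with 50 µg/mL gentamicin, then exposed for 48 h. Settled suspension cells were fixed with 80% TCA (final 16%), stained with 0.4% SRB and solubilized in 10 mM Trizma, A515. Growth was taken relative to Tz and control.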
On to `Cc1nc2c(cnn2-c2ccccc2)c(=O)n1-c1ccc(/N=C2\C(=O)Nc3ccccc32)cc1`, for which the inhibition of growth at 10 µM is less than 15%.

The next test relates to HCT-116. Kind of test: Antiproliferative activity against human HCT-116 cells assessed as cell growth inhibition at 10 uM incubated for 48 hrs by SRB assay relative to control. It is filed as functional. The conditions noted are these: read-out: GI.
Turning to `Cc1nc2c(cnn2-c2ccccc2)c(=O)n1-c1ccc(/N=C2\C(=O)Nc3ccccc32)cc1`, the inhibition of growth at 10 µM worked out at 17.9%.

The next test has as its system UACC-62. Kind of test: Antiproliferative activity against human UACC-62 cells assessed as cell growth inhibition at 10 uM incubated for 48 hrs by SRB assay relative to control. It is filed as functional. The conditions noted are these: read-out: GI. In a few lines: as §2
Turning to `Cc1nc2c(cnn2-c2ccccc2)c(=O)n1-c1ccc(/N=C2\C(=O)Nc3ccccc32)cc1`, the inhibition of growth at 10 µM is 36.2%.

A further test relates to HCC 2998. The test can be described thus: Antiproliferative activity against human HCC 2998 cells assessed as cell growth inhibition at 10 uM incubated for 48 hrs by SRB assay relative to control. The conditions noted are these: read-out: GI. The test is classed as functional.
As for `Cc1nc2c(cnn2-c2ccccc2)c(=O)n1-c1ccc(/N=C2\C(=O)Nc3ccccc32)cc1`, the inhibition of growth at 10 µM is less than 15%.

In another test the test system is SF-539. The test can be described thus: Antiproliferative activity against human SF-539 cells assessed as cell growth inhibition at 10 uM incubated for 48 hrs by SRB assay relative to control. It is filed as functional. To be noted: read-out: GI. The procedure, abridged:
as §1
With `Cc1nc2c(cnn2-c2ccccc2)c(=O)n1-c1ccc(/N=C2\C(=O)Nc3ccccc32)cc1`, the inhibition of growth at 10 µM came out at 20.9%.

A further test concerns K562. Kind of test: Antiproliferative activity against human K562 cells assessed as cell growth inhibition at 10 uM incubated for 48 hrs by SRB assay relative to control. The test is classed as functional. To be noted: read-out: GI.
With `Cc1nc2c(cnn2-c2ccccc2)c(=O)n1-c1ccc(/N=C2\C(=O)Nc3ccccc32)cc1`, the inhibition of growth at 10 µM stood at 34.4%.
